# According to paper PMC5474437 (EBioMedicine, 2017):
# Key:
# [1] = biological target: human neutrophil peptide 1 (human); experiment: SPR
# HepG2 cells = experiment: Lipid; format: cell-based, human
# How it was run: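 HepG2 cells were grown in DMEM with 10% heat-inactivated FCS at 37 °C, 5% CO2. Human LDL (50 μg/ml) was pre-incubated 30 min at 37 °C with peptide (1 μg/ml) or PBS vehicle. Cells were then exposed to LDL for 2 h. Oil Red O staining followed, and the eluted dye gave relative lipid content.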
# Lp(a) = settings: ref Bdeir et al., 1999; cited from earlier work
# Apoe−/− HNP1tg/tg mice [2] = experiment: Plasma lipids and FPLC lipoprotein fractions, HNP1-transgenic mice; format: in vivo, mouse; settings: transgenic HNP1 expression
# How it was run: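 Female Apoe−/− HNP1tg/tg mice and Apoe−/− littermates were fed high-fat diet (21% fat, 0.15% cholesterol) for 4 weeks. Plasma was stored at −80 °C and triglycerides were measured enzymatically with a kit. For lipoprotein profiles, plasma from 10 animals per group was pooled (0.25 ml) and FPLC gel-filtered on two Superose 6 columns in series.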
# [3] = system: plasma lipoprotein fractions (VLDL, LDL, HDL); experiment: Dot blot of lipoprotein fractions of HNP1-treated mice; format: binding, mouse; settings: HNP1 10 μg i.v., plasma after 24 h
# How it was run: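 Apoe−/− mice on high-fat diet received 10 μg i.v.; plasma collected after 24 h, pooled (10 animals per group, 0.25 ml) and fractionated by FPLC gel filtration on two Superose 6 columns in series. Fractions spotted on nitrocellulose, blocked in 1% milk/PBS (0.5–1.0 h, RT), probed overnight at 4 °C with anti-HNP1, ApoA, ApoB or ApoC3 (1:5000), HRP secondary 1:5000 (1 h, RT), ECL chemiluminescence.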
# [4] = system: hepatocytes of C57BL/6 wild-type mice; experiment: Liver perfusion, Dil-LDL uptake in hepatocytes, wild-type mice; format: in vivo, mouse; settings: Dil-LDL 50 μg/ml with HNP1 10 μg/ml, 20 min, 2 ml/min, normocholesterolemic WT mice, flow cytometry, n = 3 per group
# How it was run: (§1)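 Anaesthetised mice underwent laparotomy with double-ligated vena cava. Portal vein cannulated; liver perfused 20 min at 2 ml/min with DiI-labelled human LDL (50 μg/ml) preincubated with 10 μg/ml peptide in PBS, or PBS alone. Liver minced, filtered (100 μm), spun 500 g 5 min, then 36% Percoll-HBSS 800 g 20 min. Top-phase hepatocytes analysed by flow cytometry as fold over background fluorescence; n = 3 per group, Mann-Whitney test.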
# [5] = system: plasma cholesterol / lipoproteins of hypercholesterolemic mice; experiment: Precipitation of lipid-bound HNP1 from plasma with anti-HNP1 magnetic beads; format: binding, mouse; settings: dot blot of precipitate
# How it was run: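 Anti-HNP monoclonal antibody (100 μg) coupled overnight at room temperature to 3.3 × 108 magnetic beads in 1 M ammonium sulfate. Washed beads, at 2 × 109 beads/ml, added to 50 μl plasma from hypercholesterolemic mice incubated with the peptide, then rotated overnight at room temperature. Beads removed; precipitated samples spotted on nitrocellulose and probed by chemiluminescent dot blot with apolipoprotein antibodies.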
# [6] = system: Apoe−/− HNP1tg/tg mice on high-fat diet; experiment: Atherosclerotic lesions in aortic root, HNP1-transgenic Apoe−/− mice; format: in vivo, mouse; settings: transgenic HNP1 expression, high-fat diet 4 weeks, Ly6G staining, n=10
# How it was run: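 Female Apoe−/− HNP1tg/tg mice (C57Bl/6 background, backcrossed ≥10 generations) fed high-fat diet (21% fat, 0.15% cholesterol) for 4 weeks. Frozen aortic root sections stained with anti-Ly6G (1A8, 1:100), then secondary antibody 30 min at room temperature, with DAPI nuclear counterstain. Images analysed by fluorescence microscopy.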
# Apoe−/− HNP1tg/tg mice [7] = experiment: Blood cell counts by flow cytometry, HNP1-transgenic mice; format: in vivo, mouse; settings: transgenic HNP1 expression, vs Apoe−/−, high-fat diet 4 weeks, n = 10
# How it was run: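 Female Apoe−/− HNP1tg/tg mice and Apoe−/− littermates (C57Bl/6 background, ≥10 backcross generations) fed high-fat diet (21% fat, 0.15% cholesterol) for 4 weeks. Blood red cells were lysed (150 mM NH4Cl, 10 mM KHCO3, 0.1 mM diNaEDTA, pH 7.4) and HBSS-washed. Cells were stained for CD115, CD11b, CD45 and Gr1 and analysed by flow cytometry; absolute counts came from counting beads.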
# Apoe−/− mice = experiment: Plasma lipids after repeated HNP1 treatment; format: in vivo, mouse; settings: 10 μg every other day i.v., 4 weeks, n = 8–11 per group
# How it was run: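 Female Apoe−/− mice on high-fat diet (21% fat, 0.15% cholesterol) for 8 weeks received peptide (10 μg i.v., every other day) or PBS i.v. over the last 4 weeks. Plasma triglycerides were measured enzymatically with a kit. Blood leukocytes were counted by flow cytometry after red cell lysis, using CD115/CD11b/CD45/Gr1 staining and counting beads. n = 8–11 per group; one-way ANOVA with Bonferroni test.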
# liver of Ldlr−/− mice = experiment: Liver perfusion, Dil-LDL uptake, Ldlr−/− mice; format: in vivo, mouse; settings: Dil-LDL 50 μg/ml with HNP1 10 μg/ml, 20 min, 2 ml/min, n = 3 per group
# How it was run: as §1
# [8] = Plasma HNP1 levels in HNP1-transgenic mice, dot blot; format: in vivo, mouse; settings: Apoe−/− HNP1tg/tg mice, high-fat diet 4 weeks, dot blot against recombinant HNP1
# How it was run: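 Plasma from female HNP1-transgenic Apoe−/− mice after 4 weeks high-fat diet was spotted onto nitrocellulose and blocked in 1% non-fat milk/PBS (0.5–1.0 h, RT). Blots were probed overnight at 4 °C with anti-HNP1 (1:5000), washed in PBS/0.05% Tween 20, then given HRP secondary (1:5000, 1 h, RT) and 3 × 15 min washes. ECL chemiluminescence was the read-out.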
# mice expressing HNP1 = settings: ref Abu-Fanne et al., 2016, cited from earlier work
Substance,Kd [1] [nM],"HNP1-assisted LDL clearance after LDLR silencing (HepG2 cells; Ldlr siRNA 100 nM, 24 h, HepG2)","LDL uptake by HepG2 (HepG2 cells; human LDL 50 μg/ml, HNP1 1 μg/ml, 2 h, Oil Red O elution)",Interaction with Lp(a) (Lp(a)),"HDL-cholesterol (Apoe−/− HNP1tg/tg mice [2]; FPLC, pooled plasma of 10 animals per group)","Plasma triglyceride levels (Apoe−/− HNP1tg/tg mice [2]; high-fat diet 4 weeks, n=10)","Detection of HNP1 in lipoprotein fractions ([3]; FPLC fractions, dot blot)","Apolipoproteins in HNP1-positive fractions ([3]; antibodies to ApoA1, ApoB, ApoC3)",LDL uptake in hepatocytes (portal vein perfusion) [4],Apolipoproteins in anti-HNP1 precipitate [5],Number of lesional neutrophils [6],Blood counts of leukocyte subpopulations (Apoe−/− HNP1tg/tg mice [7]),"Plasma cholesterol levels after repeated treatment (Apoe−/− mice; vs baseline, PBS not different from baseline)",Plasma triglyceride levels and blood leukocyte counts after repeated treatment (Apoe−/− mice),"LDL uptake in the liver (portal vein perfusion), Ldlr−/− (liver of Ldlr−/− mice)",Plasma HNP1 levels [8] [µg/mL],Total cholesterol and LDL plasma levels in mice expressing HNP1 (mice expressing HNP1; normocholesterolemic),Lipid deposits in mice with transgenic HNP1 expression (mice expressing HNP1; prolonged periods of high fat diet feeding)
human ApoB (from UniProt P04114 28-4563) (natural protein),2.45,–,–,–,–,–,–,–,–,–,–,–,–,–,–,–,–,–
human ApoC3 (from UniProt P02656 21-99) (natural protein),0.0358,–,–,–,–,–,–,–,–,–,–,–,–,–,–,–,–,–
human neutrophil peptide 1 [HNP1],–,silencing of LDLR abrogated HNP1-assisted LDL clearance,strongly enhanced LDL uptake,shown to interact with Lp(a),HDL-cholesterol remained unaffected,triglyceride levels remained unaffected,only detected in VLDL and LDL fractions but not in HDL fractions,ApoB and ApoC3 were detected but not ApoA1,vast increase of LDL uptake in hepatocytes,precipitate stained positive for ApoB and ApoC3,The number of lesional neutrophils was not affected,comparable between the groups,lowered plasma cholesterol levels below baseline levels,not affected by HNP1 treatment,failed to stimulate LDL uptake in the liver,0.5 to 1,total cholesterol levels as well as LDL plasma levels were reduced in mice expressing HNP1,facilitated the development of very small lipid deposits
